According to ChEMBL document CHEMBL4251569, “Camptothecin-psammaplin A hybrids as topoisomerase I and HDAC dual-action inhibitors” (Eur J Med Chem, 2018):

Experiments:
[1] = test system: NCI-H460; assay: cells; assay type: functional, cell-based; conditions: Homo sapiens, NCI-H460, 72 h
[2] = biological target: Histone deacetylase 1 (Homo sapiens, UniProt Q13547); assay: Inhibition of HDAC1 (unknown origin) using RHKK(Ac)AMC as substrate after 1 to 2 hrs by fluorescence assay
[3] = test system: CAPAN-1; assay: cells; assay type: functional, cell-based; conditions: Homo sapiens, CAPAN-1, 72 h
[4] = biological target: Polyamine deacetylase HDAC10 (Homo sapiens, UniProt Q969S8); assay: Inhibition of HDAC10 (unknown origin) using RHKK(Ac)AMC as substrate after 1 to 2 hrs by fluorescence assay
[5] = biological target: Protein deacetylase HDAC6 (Homo sapiens, UniProt Q9UBN7); assay: Inhibition of HDAC6 (unknown origin) using RHKK(Ac)AMC as substrate after 1 to 2 hrs by fluorescence assay
[6] = biological target: Histone deacetylase 2 (Homo sapiens, UniProt Q92769); assay: Inhibition of HDAC2 (unknown origin) using RHKK(Ac)AMC as substrate after 1 to 2 hrs by fluorescence assay
[7] = biological target: Histone deacetylase 4 (Homo sapiens, UniProt P56524); assay: Inhibition of HDAC4 (unknown origin) using fluorogenic substrate after 1 to 2 hrs by fluorescence assay
Outline: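 Purified HDAC4 preincubated with compound (10 concentrations from 10 µM, triplicate, final 1% DMSO) in 50 mM Tris-HCl pH 8.0, 137 mM NaCl, 2.7 mM KCl, 1 mM MgCl2, 1 mg/ml BSA. Class 2a trifluoroacetyl-lysine fluorogenic substrate added and incubated 1–2 h at 30 °C. Developer with TMP269 stops the reaction; fluorescence read at ex 360/em 460 at plateau. Activity is relative to DMSO, and IC50 comes from a sigmoidal fit.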

[8] = test system: DG-75; assay: cells; assay type: functional, cell-based; conditions: Homo sapiens, DG-75, 72 h
[9] = cells; assay type: functional, cell-based; conditions: Homo sapiens, 72 h
[10] = test system: L-428; assay: Antiproliferative activity against human L428 cells at 10 uM after 72 hrs by MTT assay relative to control; assay type: functional
[11] = cells; assay type: functional, cell-based; conditions: Homo sapiens, A2780/DX, 72 h
[12] = test system: JeKo-1; assay: cells; assay type: functional, cell-based; conditions: Homo sapiens, JeKo-1, 72 h
[13] = test system: DU-145; assay: cells; assay type: functional, cell-based; conditions: Homo sapiens, DU-145, 72 h
[14] = test system: HepG2; assay: Antiproliferative activity against human HepG2 cells after 72 hrs by SRB assay; assay type: functional, cell-based; conditions: HepG2, 72 h
[15] = test system: DG-75; assay: Antiproliferative activity against human DG75 cells at 10 uM after 72 hrs by MTT assay relative to control; assay type: functional
[16] = test system: L-428; assay: cells; assay type: functional, cell-based; conditions: Homo sapiens, L-428, 72 h
[17] = test system: HT-29; assay: Antiproliferative activity against human HT-29 cells after 72 hrs by SRB assay; assay type: functional, cell-based; conditions: HT-29, 72 h
[18] = test system: OCI-Ly3; assay: cells; conditions: Homo sapiens, OCI-Ly3, 72 h
[19] = test system: HeLa; assay: cells; assay type: functional, cell-based; conditions: Homo sapiens, 72 h
[20] = test system: KM-H2; assay: Antiproliferative activity against human KM-H2 cells at 10 uM after 72 hrs by MTT assay relative to control; assay type: functional
[21] = test system: U2932; assay: cells; assay type: functional, cell-based; conditions: Homo sapiens, U2932, 72 h
[22] = test system: JeKo-1; assay: Antiproliferative activity against human JeKo1 cells at 10 uM after 72 hrs by MTT assay relative to control; assay type: functional
[23] = test system: KM-H2; assay: cells; conditions: Homo sapiens, KM-H2, 72 h
[24] = cells; assay type: functional, cell-based; conditions: Homo sapiens, MINO, 72 h
[25] = Antiproliferative activity against human Mino cells at 10 uM after 72 hrs by MTT assay relative to control; assay type: functional
[26] = test system: MM473; assay: animal or person; conditions: Mus musculus, MM473, iv, read-out: INH
[27] = cells; assay type: functional, cell-based; conditions: Homo sapiens, 72 h; remark: listed apart in the source
[28] = test system: A-431; assay: cells; assay type: functional, cell-based; conditions: Homo sapiens, A-431, 72 h
[29] = test system: OCI-Ly3; assay: Antiproliferative activity against human OCI-LY3 cells at 10 uM after 72 hrs by MTT assay relative to control; assay type: functional
[30] = test system: NB-4; assay: cells; assay type: functional, cell-based; conditions: Homo sapiens, NB-4, 72 h
[31] = test system: A2780; assay: cells; assay type: functional, cell-based; conditions: Homo sapiens, A2780, 72 h
[32] = cells; assay type: functional, cell-based; conditions: Homo sapiens, MM487, 72 h

Protein deacetylase HDAC6, sequence (Q9UBN7 whole entry): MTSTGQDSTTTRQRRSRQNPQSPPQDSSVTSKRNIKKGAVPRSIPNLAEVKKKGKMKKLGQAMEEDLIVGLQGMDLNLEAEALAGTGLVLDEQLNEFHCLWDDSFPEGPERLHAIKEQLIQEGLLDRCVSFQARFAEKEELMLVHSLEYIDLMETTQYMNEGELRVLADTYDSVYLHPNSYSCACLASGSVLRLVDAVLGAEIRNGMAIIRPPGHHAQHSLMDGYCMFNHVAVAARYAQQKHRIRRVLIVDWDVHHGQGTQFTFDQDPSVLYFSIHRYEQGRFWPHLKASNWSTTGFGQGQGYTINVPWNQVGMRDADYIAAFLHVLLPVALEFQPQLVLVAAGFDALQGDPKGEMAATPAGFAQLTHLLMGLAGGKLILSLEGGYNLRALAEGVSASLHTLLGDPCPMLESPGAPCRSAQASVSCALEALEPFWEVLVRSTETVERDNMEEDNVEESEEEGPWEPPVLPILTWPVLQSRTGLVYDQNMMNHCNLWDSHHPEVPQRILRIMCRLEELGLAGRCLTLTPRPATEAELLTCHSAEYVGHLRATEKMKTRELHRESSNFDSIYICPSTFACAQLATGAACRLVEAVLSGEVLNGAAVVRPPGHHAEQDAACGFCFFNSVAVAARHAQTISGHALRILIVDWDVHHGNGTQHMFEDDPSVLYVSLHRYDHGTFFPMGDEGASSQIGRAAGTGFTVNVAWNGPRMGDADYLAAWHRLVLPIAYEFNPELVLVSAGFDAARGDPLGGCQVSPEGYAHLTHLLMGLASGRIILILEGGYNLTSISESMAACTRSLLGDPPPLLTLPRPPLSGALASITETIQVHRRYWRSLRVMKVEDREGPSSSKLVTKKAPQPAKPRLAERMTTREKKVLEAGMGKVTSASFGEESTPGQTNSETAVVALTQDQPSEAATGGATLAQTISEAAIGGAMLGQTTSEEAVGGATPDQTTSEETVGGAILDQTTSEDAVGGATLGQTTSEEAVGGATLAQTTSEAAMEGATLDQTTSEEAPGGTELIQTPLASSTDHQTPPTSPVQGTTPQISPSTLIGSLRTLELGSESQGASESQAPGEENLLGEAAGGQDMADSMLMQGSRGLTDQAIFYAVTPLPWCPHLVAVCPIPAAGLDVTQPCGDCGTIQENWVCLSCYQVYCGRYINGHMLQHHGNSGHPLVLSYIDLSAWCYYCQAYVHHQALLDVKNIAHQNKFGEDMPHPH
Histone deacetylase 1, sequence (Q13547 whole entry): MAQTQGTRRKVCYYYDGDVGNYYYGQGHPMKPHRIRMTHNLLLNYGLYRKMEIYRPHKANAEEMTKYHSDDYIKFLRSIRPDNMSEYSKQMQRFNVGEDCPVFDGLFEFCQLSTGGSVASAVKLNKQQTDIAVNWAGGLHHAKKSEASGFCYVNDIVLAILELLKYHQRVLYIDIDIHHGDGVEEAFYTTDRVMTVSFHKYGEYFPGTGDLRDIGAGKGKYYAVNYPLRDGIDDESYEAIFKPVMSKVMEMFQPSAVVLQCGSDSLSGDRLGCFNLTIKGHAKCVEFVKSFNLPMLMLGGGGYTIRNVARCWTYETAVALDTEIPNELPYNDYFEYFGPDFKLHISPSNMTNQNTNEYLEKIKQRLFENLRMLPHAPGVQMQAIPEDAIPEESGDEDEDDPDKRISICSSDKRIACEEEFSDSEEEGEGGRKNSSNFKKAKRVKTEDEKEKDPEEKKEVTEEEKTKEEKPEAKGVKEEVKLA
Histone deacetylase 2, sequence (Q92769 whole entry): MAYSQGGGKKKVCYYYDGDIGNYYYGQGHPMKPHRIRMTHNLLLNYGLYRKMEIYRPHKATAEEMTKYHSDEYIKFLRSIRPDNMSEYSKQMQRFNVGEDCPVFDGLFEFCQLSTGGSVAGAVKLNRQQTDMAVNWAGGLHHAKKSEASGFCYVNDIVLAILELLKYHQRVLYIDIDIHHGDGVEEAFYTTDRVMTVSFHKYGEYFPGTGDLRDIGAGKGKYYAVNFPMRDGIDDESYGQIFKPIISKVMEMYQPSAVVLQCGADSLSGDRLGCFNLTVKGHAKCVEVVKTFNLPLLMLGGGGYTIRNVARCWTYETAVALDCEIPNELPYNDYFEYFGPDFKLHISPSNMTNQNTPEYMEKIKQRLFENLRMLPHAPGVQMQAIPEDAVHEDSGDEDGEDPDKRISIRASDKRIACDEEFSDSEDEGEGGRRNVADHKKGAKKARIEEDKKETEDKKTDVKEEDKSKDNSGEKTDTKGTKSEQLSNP
Polyamine deacetylase HDAC10, sequence (Q969S8 whole entry): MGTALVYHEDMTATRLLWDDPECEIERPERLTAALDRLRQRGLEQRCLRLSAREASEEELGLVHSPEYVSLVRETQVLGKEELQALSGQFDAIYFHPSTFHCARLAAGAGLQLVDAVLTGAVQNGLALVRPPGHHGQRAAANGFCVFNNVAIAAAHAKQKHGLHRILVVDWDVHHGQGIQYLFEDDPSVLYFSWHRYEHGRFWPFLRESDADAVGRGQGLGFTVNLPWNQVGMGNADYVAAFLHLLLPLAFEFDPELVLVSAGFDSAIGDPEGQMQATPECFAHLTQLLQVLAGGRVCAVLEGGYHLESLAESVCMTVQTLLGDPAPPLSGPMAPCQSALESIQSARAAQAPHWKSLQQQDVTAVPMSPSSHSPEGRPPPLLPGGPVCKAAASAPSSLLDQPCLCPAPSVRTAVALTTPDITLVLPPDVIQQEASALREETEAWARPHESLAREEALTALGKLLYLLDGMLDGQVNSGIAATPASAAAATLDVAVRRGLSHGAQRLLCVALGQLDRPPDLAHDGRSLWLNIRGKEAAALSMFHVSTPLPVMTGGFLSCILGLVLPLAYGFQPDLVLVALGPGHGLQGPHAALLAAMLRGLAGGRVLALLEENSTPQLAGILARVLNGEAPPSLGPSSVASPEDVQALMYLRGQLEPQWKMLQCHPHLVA
Histone deacetylase 4, sequence (P56524 whole entry): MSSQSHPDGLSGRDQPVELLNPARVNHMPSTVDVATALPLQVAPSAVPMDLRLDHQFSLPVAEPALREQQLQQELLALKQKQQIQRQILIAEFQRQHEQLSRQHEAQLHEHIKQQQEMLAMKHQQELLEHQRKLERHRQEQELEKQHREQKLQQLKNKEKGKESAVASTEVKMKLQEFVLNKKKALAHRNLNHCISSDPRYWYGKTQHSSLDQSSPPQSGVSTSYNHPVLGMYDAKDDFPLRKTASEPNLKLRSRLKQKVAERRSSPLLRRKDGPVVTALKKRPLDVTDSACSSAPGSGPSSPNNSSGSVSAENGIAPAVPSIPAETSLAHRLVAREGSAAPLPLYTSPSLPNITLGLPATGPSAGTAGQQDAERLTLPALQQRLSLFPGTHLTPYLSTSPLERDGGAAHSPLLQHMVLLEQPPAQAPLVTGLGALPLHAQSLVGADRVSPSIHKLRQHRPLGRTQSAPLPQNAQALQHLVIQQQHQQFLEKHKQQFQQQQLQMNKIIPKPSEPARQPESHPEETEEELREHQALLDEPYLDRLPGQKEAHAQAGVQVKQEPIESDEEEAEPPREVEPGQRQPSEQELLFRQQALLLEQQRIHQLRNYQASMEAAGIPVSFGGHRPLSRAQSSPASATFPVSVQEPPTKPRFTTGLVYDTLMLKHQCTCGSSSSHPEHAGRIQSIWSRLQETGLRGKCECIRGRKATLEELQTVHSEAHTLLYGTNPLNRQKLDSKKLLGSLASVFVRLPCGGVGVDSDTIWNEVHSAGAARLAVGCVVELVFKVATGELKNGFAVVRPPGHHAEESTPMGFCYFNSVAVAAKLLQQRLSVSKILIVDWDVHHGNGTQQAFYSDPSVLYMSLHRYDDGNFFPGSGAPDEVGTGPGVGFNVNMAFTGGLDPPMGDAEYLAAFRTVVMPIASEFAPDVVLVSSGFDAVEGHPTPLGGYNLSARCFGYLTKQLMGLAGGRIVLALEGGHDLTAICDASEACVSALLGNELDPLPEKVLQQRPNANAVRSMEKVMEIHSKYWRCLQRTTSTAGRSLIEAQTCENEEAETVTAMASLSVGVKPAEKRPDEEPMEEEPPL

CC[C@@]1(O)C(=O)OCc2c1cc1n(c2=O)Cc2c-1nc1ccc(O)cc1c2/C=N/OCCCCCC(=O)NCCSSCCNC(=O)/C(Cc1ccc(O)c(Br)c1)=N\O
IC50 [1]: 0.88 µM
IC50 [2]: 0.253 µM
IC50 [3]: 0.2 µM
IC50 [4]: 0.00912 µM
IC50 [5]: 1.49 µM
IC50 [6]: 0.41 µM
IC50 [7]: Not Active

CCc1c2c(nc3ccc(OC(=O)N4CCC(N5CCCCC5)CC4)cc13)-c1cc3c(c(=O)n1C2)COC(=O)[C@]3(O)CC [IRINOTECAN]
IC50 [8]: > 10 µM
IC50 [9]: 0.74 µM
Activity [10]: 0%
IC50 [11]: 20.1 µM
IC50 [12]: > 10 µM
IC50 [13]: 2.8 µM
IC50 [14]: 4 µM
Activity [15]: 0%
IC50 [16]: > 10 µM
IC50 [1]: 2.4 µM
IC50 [17]: 4.8 µM
IC50 [18]: > 10 µM
IC50 [19]: 5.8 µM
Activity [20]: 12%
IC50 [21]: 4.4 µM
Activity [22]: 48%
IC50 [23]: > 10 µM
IC50 [3]: 1.5 µM
IC50 [24]: > 10 µM
Activity [25]: 36%
inhibition in vivo at 20 mg/kg [26]: 37%
IC50 [27]: 10 µM
IC50 [28]: 4.1 µM
Activity [29]: 0%
IC50 [30]: 1 µM
IC50 [31]: 3.8 µM
IC50 [32]: 9.4 µM
